Usually ED50 stands for the dose at which the effect has come halfway, by size or by number of responders. A word on the half-life: it is how long it takes for the measured level to halve. A low value points to fast loss.

Data set [1] deals with Staphylococcus aureus. The data set is described as follows: In vitro relative hydrolysis rate against Staphylococcus aureus. The class given is functional. Summed up: (§1)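 Spectrophotometric hydrolysis at 265 nm, substrate exposed to partially purified cell-free β-lactamase preparations; rate expressed as percentage of the cephaloridine rate.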
Data set [2] has as its system Staphylococcus aureus. The data set can be described thus: In vivo efficacy against Staphylococcus aureus infected mice treated at 1 hr and 5 hr post infection. It is filed as functional. The settings on record: Staphylococcus aureus; read-out: ED50.
Data set [3] relates to Streptococcus pyogenes. The data set can be described thus: Antibacterial activity against Streptococcus pyogenes. The class given is functional. To be noted: Streptococcus pyogenes; read-out: MIC.
Data set [4] deals with Escherichia coli. The data set can be described thus: In vivo efficacy against Escherichia coli infected mice treated at 1 hr and 5 hr post infection. To be noted: Escherichia coli; read-out: ED50. It is filed as functional.
Data set [5] has as its system Pseudomonas aeruginosa. The data set can be described thus: In vivo efficacy against Pseudomonas aeruginosa infections in mice. It is filed as functional. To be noted: Pseudomonas aeruginosa; read-out: MIC.
Data set [6] relates to Escherichia coli. The data set is described as follows: Antibacterial activity against Escherichia coli TEM. To be noted: Escherichia coli; read-out: MIC. The class given is functional.
Data set [7] relates to Klebsiella pneumoniae. The data set is described as follows: Antibacterial activity against Klebsiella pneumoniae X26. It is filed as functional. To be noted: Klebsiella pneumoniae; read-out: MIC.
In data set [8] the test system is Pseudomonas aeruginosa. The data set can be described thus: In vivo efficacy against Pseudomonas aeruginosa infected mice treated at 1 hr and 5 hr post infection. It is filed as functional. The settings on record: Pseudomonas aeruginosa; read-out: ED50.
Data set [9] deals with Serratia marcescens. The data set is described as follows: Antibacterial activity against Serratia marcescens SE3. The class given is functional. The settings on record: Serratia marcescens; read-out: MIC.
In data set [10] the test system is Escherichia coli. The data set can be described thus: Antibacterial activity against Escherichia coli EC14. The settings on record: Escherichia coli; read-out: MIC. The class given is functional.
Data set [11] deals with Pseudomonas aeruginosa. The data set can be described thus: In vitro relative hydrolysis rate against Pseudomonas Id. The class given is functional. In outline: as §1
For data set [12], the system named is Enterobacter cloacae. The data set can be described thus: In vitro relative hydrolysis rate against Enterobacter Ia. The class given is functional. Summed up:
as §1

Data set [13] has as its system Staphylococcus aureus. The data set can be described thus: Antibacterial activity against penicillin G resistance Staphylococcus aureus. The class given is functional. To be noted: Staphylococcus aureus; read-out: MIC.
Data set [14] has as its system Klebsiella pneumoniae. The data set is described as follows: In vitro relative hydrolysis rate against Klebsiella IV. The class given is functional. In outline:
as §1

Data set [15] relates to Pseudomonas aeruginosa. The data set can be described thus: Antibacterial activity against Pseudomonas aeruginosa PS18. The class given is functional. To be noted: Pseudomonas aeruginosa; read-out: MIC.
Data set [16] has as its system Staphylococcus aureus. The data set is described as follows: Antibacterial activity against penicillin G susceptible Staphylococcus aureus. The settings on record: Staphylococcus aureus; read-out: MIC. The class given is functional.
For data set [17], the system named is Staphylococcus aureus. The data set is described as follows: In vivo efficacy against Staphylococcus aureus infections in mice. It is filed as functional. To be noted: Staphylococcus aureus; read-out: MIC.
The subject of data set [18] is Enterobacter cloacae. The data set is described as follows: Antibacterial activity against Enterobacter cloacae 265A. The class given is functional. To be noted: Enterobacter cloacae; read-out: MIC.
For data set [19], the system named is Streptococcus pneumoniae. The data set is described as follows: Antibacterial activity against Streptococcus pneumoniae. It is filed as functional. The settings on record: Streptococcus pneumoniae; read-out: MIC.
The test system of data set [20] is Enterococcus faecium. The data set can be described thus: Antibacterial activity against Enterococcus faecium. The class given is functional. To be noted: Enterococcus faecium; read-out: MIC.
Data set [21] has as its system Klebsiella pneumoniae. The data set can be described thus: microbe, parasite or virus in culture. The settings on record: Klebsiella pneumoniae; read-out: MIC. It is filed as functional.
For data set [22], the system named is Pseudomonas aeruginosa. The data set is described as follows: Antibacterial activity against Pseudomonas aeruginosa X528. The class given is functional. The settings on record: Pseudomonas aeruginosa; read-out: MIC.
Data set [23] has as its system Escherichia coli. The data set can be described thus: In vitro relative hydrolysis rate against Escherichia coli IIIa. The class given is functional. Summed up:
as §1

The test system of data set [24] is Escherichia coli. The data set is described as follows: In vivo efficacy against Escherichia coli infections in mice. The class given is functional. To be noted: Escherichia coli; read-out: MIC.
Data set [25] relates to Enterobacter cloacae. The data set is described as follows: Antibacterial activity against Enterobacter cloacae EB5. To be noted: Enterobacter cloacae; read-out: MIC. It is filed as functional.
The subject of data set [26] is Canis familiaris. The data set can be described thus: Percent of dose in dogs urine at the dose of 60 mg/kg. The class given is functional, Canis lupus familiaris. In outline: (§2)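 Overnight-fasted female mongrel dogs with a Foley bladder catheter; bolus into the cephalic vein. Plasma and urine collected before dosing and over 24 h after. Antibacterial activity measured by microbiological assay.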

A short description of data set [27]: Terminal half life in dogs at the dose of 60 mg/kg. It is filed as ADME, organism-based, Canis lupus familiaris. Also on record: dose 60 mg/kg. To be noted: dog, in vivo. Summed up: as §2

Values after ≈ are worked out from the molar mass of the structure shown.

With `CO/N=C(\C(=O)N[C@@H]1C(=O)N2C(C(=O)[O-])=C(C[n+]3cccc4ccccc43)CS[C@H]12)c1csc(N)n1`, the Hydrolysis rate came out at 8.4 in data set [1]; 0.1 in [11]; 0.1 in data set [12]; 0.8 in [14]; 0.2 in [23]. Moreover, the ED50 came out at 0.4 mg/kg in data set [2], 0.04 mg/kg in data set [4] and 9.5 mg/kg in data set [8]. The MIC in data set [3] is 0.015 µg/mL (≈ 0.0286 µM); in [5], 8 µg/mL (≈ 15.3 µM); in data set [6], 0.015 µg/mL (≈ 0.0286 µM); in [7], 0.015 µg/mL (≈ 0.0286 µM); in data set [9], 0.125 µg/mL (≈ 0.238 µM); in [10], 0.03 µg/mL (≈ 0.0572 µM). Besides, the MIC in data set [13] came out at 1 µg/mL (≈ 1.91 µM); in [15], 4 µg/mL (≈ 7.63 µM); in data set [16], 0.5 µg/mL (≈ 0.953 µM); in [17], 0.5 µg/mL (≈ 0.953 µM); in data set [18], 4 µg/mL (≈ 7.63 µM); in data set [19], 0.015 µg/mL (≈ 0.0286 µM). In addition, the MIC was determined as 128 µg/mL (≈ 244 µM) in [20]; 2 µg/mL (≈ 3.81 µM) in data set [21]; 2 µg/mL (≈ 3.81 µM) in data set [22]; 0.03 µg/mL (≈ 0.0572 µM) in [24]; 0.125 µg/mL (≈ 0.238 µM) in data set [25].
On to `CO/N=C(\C(=O)N[C@@H]1C(=O)N2C(C(=O)[O-])=C(C[n+]3cccc4occc43)CS[C@H]12)c1csc(N)n1`, for which the MIC in data set [3] turned out to be 0.06 µg/mL (≈ 0.117 µM); in data set [6] it was 0.06 µg/mL (≈ 0.117 µM); in data set [7] it was 0.06 µg/mL (≈ 0.117 µM); in data set [9] it was 0.25 µg/mL (≈ 0.486 µM); in [10] it was 0.06 µg/mL (≈ 0.117 µM); in [13] it was 4 µg/mL (≈ 7.77 µM). Also, the MIC in data set [15] is 8 µg/mL (≈ 15.5 µM); in [16], 0.5 µg/mL (≈ 0.972 µM); in [18] it was 4 µg/mL (≈ 7.77 µM); in data set [19], 0.06 µg/mL (≈ 0.117 µM); in data set [20], 32 µg/mL (≈ 62.2 µM); in data set [21], 8 µg/mL (≈ 15.5 µM). Moreover, the MIC in data set [22] amounted to 4 µg/mL (≈ 7.77 µM); in [25] it was 0.5 µg/mL (≈ 0.972 µM). Also, in data set [26], the “Percent of dose recovered in urine” value was 78%. Also, in data set [27], the half-life is 1.67 h.
For `CO/N=C(\C(=O)N[C@@H]1C(=O)N2C(C(=O)[O-])=C(C[n+]3ccc4sc(C)cc4c3)CS[C@H]12)c1csc(N)n1`, the MIC in data set [3] is below 0.008 µg/mL; in data set [6] it was 0.015 µg/mL (≈ 0.0275 µM); in data set [7] it was below 0.008 µg/mL; in data set [9] it was 0.06 µg/mL (≈ 0.11 µM); in data set [10], 0.015 µg/mL (≈ 0.0275 µM); in data set [13], 4 µg/mL (≈ 7.34 µM). Also, the MIC is 8 µg/mL (≈ 14.7 µM) in data set [15]; 0.5 µg/mL (≈ 0.918 µM) in data set [16]; 4 µg/mL (≈ 7.34 µM) in data set [18]; below 0.008 µg/mL in data set [19]; above 128 µg/mL in data set [20]; 1 µg/mL (≈ 1.84 µM) in data set [21]. The results for the MIC in data set [22] and in [25] were 2 µg/mL (≈ 3.67 µM) and 0.06 µg/mL (≈ 0.11 µM), respectively. The “Percent of dose recovered in urine” value in data set [26] is recorded as 64%. For the same compound, in [27], the half-life came out at 1.67 h.
Regarding `CO/N=C(\C(=O)N[C@@H]1C(=O)N2C(C(=O)[O-])=C(C[n+]3ccc4occc4c3)CS[C@H]12)c1csc(N)n1`, the ED50 in data set [2] was below 0.6 mg/kg; in data set [4], below 0.6 mg/kg; in [8] it was 18 mg/kg. Moreover, the MIC in data set [3] is below 0.008 µg/mL; in data set [5] it was 4 µg/mL (≈ 7.77 µM); in [6] it was 0.03 µg/mL (≈ 0.0583 µM); in [7] it was 0.015 µg/mL (≈ 0.0292 µM); in data set [9], 0.03 µg/mL (≈ 0.0583 µM); in [10], 0.015 µg/mL (≈ 0.0292 µM). Also, the MIC in data set [13] is 4 µg/mL (≈ 7.77 µM); in data set [15] it was 2 µg/mL (≈ 3.89 µM); in data set [16], 0.5 µg/mL (≈ 0.972 µM); in data set [17], 1 µg/mL (≈ 1.94 µM); in [18] it was 4 µg/mL (≈ 7.77 µM); in data set [19], below 0.008 µg/mL. Besides, the MIC was above 128 µg/mL in data set [20]; 4 µg/mL (≈ 7.77 µM) in [21]; 1 µg/mL (≈ 1.94 µM) in data set [22]; 0.015 µg/mL (≈ 0.0292 µM) in [24]; 0.06 µg/mL (≈ 0.117 µM) in [25]. In addition, the “Percent of dose recovered in urine” value in [26] worked out at 94%. Further, the half-life in data set [27] was 1.33 h.

(Values after ChEMBL document CHEMBL1124865, “Synthesis and biological evaluation of a series of parenteral 3'-quaternary ammonium cephalosporins” (J Med Chem, 1990).)
